# How the values were obtained:
# Rhizoctonia solani [1] = test: Antifungal activity against Rhizoctonia solani AG-4 assessed as inhibition of colony size at 30 ppm at 27 degC measured after 48 hr; assay type: functional; conditions: AG-4, 48 h
# Procedure, shortened: (§1)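 R. solani AG-4 RST-04 was kept on PDA slants. Samples were dissolved in distilled water, with distilled water as the control. Growth was on PDA plates at 27 °C for 48 h. Colony size was measured as mean ± SE (n = 8). Inhibition % = [(control colony size − treatment colony size)/control colony size] × 100. Groups were compared by Duncan's multiple-range test (p = 0.05).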
# Rhizoctonia solani [2] = test: Antifungal activity against Rhizoctonia solani AG-4 assessed as inhibition of colony size at 100 ppm at 27 degC measured after 48 hr; assay type: functional; conditions: AG-4, 48 h; procedure, shortened: as §1
# Rhizoctonia solani [3] = test: Antifungal activity against Rhizoctonia solani AG-4 assessed as inhibition of mycelial growth at 27 degC measured after 48 hr; assay type: functional, organism-based
# Rhizoctonia solani [4] = test: Antifungal activity against Rhizoctonia solani AG-4 assessed as inhibition of colony size at 60 ppm at 27 degC measured after 48 hr; assay type: functional; conditions: AG-4, 48 h; procedure, shortened: as §1
# Rhizoctonia solani [5] = test: Antifungal activity against Rhizoctonia solani AG-4 assessed as inhibition of colony size at 10 ppm at 27 degC measured after 48 hr; assay type: functional; conditions: AG-4, 48 h; procedure, shortened: as §1
# Rhizoctonia solani [6] = test: Antifungal activity against Rhizoctonia solani AG-4 assessed as inhibition of colony size at 125 ppm at 27 degC measured after 48 hr; assay type: functional; conditions: AG-4, 48 h; procedure, shortened: as §1
# Rhizoctonia solani [7] = test: Antifungal activity against Rhizoctonia solani AG-4 assessed as inhibition of colony size at 0.25 ppm at 27 degC measured after 48 hr; assay type: functional; conditions: AG-4, 48 h
# Procedure, shortened: (§2)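 R. solani AG-4 RST-04 was grown on potato dextrose agar plates at 27 °C for 48 h, with the reference fungicide tested across 0.25-250 ppm. Samples were dissolved in distilled water, and plates given distilled water alone served as control. Colony size was read as the mean of n = 8. Inhibition (%) = [(control colony size − treated colony size)/control colony size] × 100.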
# Rhizoctonia solani [8] = test: Antifungal activity against Rhizoctonia solani AG-4 assessed as inhibition of colony size at 25 ppm at 27 degC measured after 48 hr; assay type: functional; conditions: AG-4, 48 h; procedure, shortened: as §2
# Rhizoctonia solani [9] = test: Antifungal activity against Rhizoctonia solani AG-4 assessed as inhibition of colony size at 250 ppm at 27 degC measured after 48 hr; assay type: functional; conditions: AG-4, 48 h; procedure, shortened: as §2
# Rhizoctonia solani [10] = test: Antifungal activity against Rhizoctonia solani AG-4 assessed as inhibition of colony size at 2.5 ppm at 27 degC measured after 48 hr; assay type: functional; conditions: AG-4, 48 h; procedure, shortened: as §2
Structure (SMILES),inhibition at 30 ppm (Rhizoctonia solani [1]) [%],inhibition at 100 ppm (Rhizoctonia solani [2]) [%],IC50 (Rhizoctonia solani [3]) [ppm],inhibition at 60 ppm (Rhizoctonia solani [4]) [%],inhibition at 10 ppm (Rhizoctonia solani [5]) [%],inhibition at 125 ppm (Rhizoctonia solani [6]) [%],inhibition at 0.25 ppm (Rhizoctonia solani [7]) [%],inhibition at 25 ppm (Rhizoctonia solani [8]) [%],inhibition at 250 ppm (Rhizoctonia solani [9]) [%],inhibition at 2.5 ppm (Rhizoctonia solani [10]) [%]
C/C=C(/C)C(=O)O[C@H]1CC(C)(C)C[C@H]2C3=CC[C@@H]4[C@@]5(C)CC[C@H](O[C@@H]6O[C@H](C(=O)O)[C@@H](O)[C@H](O[C@@H]7OC[C@H](O)[C@H](O)[C@H]7O[C@@H]7O[C@H](CO)[C@@H](O)[C@H](O)[C@H]7O)[C@H]6O[C@@H]6O[C@H](CO)[C@H](O)[C@H](O)[C@H]6O)[C@@](C)(C=O)[C@@H]5CC[C@@]4(C)[C@]3(C)C[C@@H](O)[C@@]12CO [CAMELLIASAPONIN B1],46.8,63.4,55.7,56.5,6.43,–,–,–,–,–
C[C@@H]1O[C@@H](OC[C@H]2O[C@@H](Oc3c(-c4ccc(O)cc4)oc4cc(O)cc(O)c4c3=O)[C@H](O[C@@H]3O[C@H](CO)[C@H](O)[C@H](O)[C@H]3O)[C@@H](O)[C@@H]2O)[C@H](O)[C@H](O)[C@H]1O [CAMELLIASIDE A],–,–,> 125,–,–,-14.7,–,–,–,–
C[C@@H]1O[C@@H](OC[C@H]2O[C@@H](Oc3c(-c4ccc(O)cc4)oc4cc(O)cc(O)c4c3=O)[C@H](O[C@@H]3OC[C@@H](O)[C@H](O)[C@H]3O)[C@@H](O)[C@@H]2O)[C@H](O)[C@H](O)[C@H]1O [CAMELLIASIDE B],–,–,> 125,–,–,-14.5,–,–,–,–
O=C(Nc1ccccc1)N(Cc1ccc(Cl)cc1)C1CCCC1 [PENCYCURON],–,–,< 0.25,–,–,–,66.6,83.9,81.9,73.6

# — ChEMBL document CHEMBL3046220, “Bioactive saponin from tea seed pomace with inhibitory effects against Rhizoctonia solani” (J Agric Food Chem, 2010)
